DTT redox prof: compounds producing H2O2 with reducing agent – biochemical, NIH compound library profiling, artefact control for MLSCN library redox annotation, primary screen. DTT-dependent redox cycling H2O2, phenol red/HRP absorbance; 100% = 100 µM peroxide control, 0% = buffer. activation, % at 10 µM. 0.03% of 200,000 active;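 active = activation of at least 50% relative to the plate's high and low controls in the primary single-dose screen; inactive = activation below 50%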;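 also: compound incubated with DTT at 0.8 mM final as the reducing agent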
Diaph act CS: counter-screen for diaphorase-based assays: diaphorase activators and chemical reducers. 0.005% of 190,000 active. activation factor at 20 µM. AID 1229. Diaphorase/resazurin coupled assay, resorufin fluorescence, 16 min; active compounds read high; 1 = vehicle wells, 0 = NADH-free wells;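 active = diaphorase activity raised at least twofold by the compound at 20 µM; inactive = activation factor below 2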
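Material: purified diaphorase enzyme from Clostridium kluyveri; Also added: 0.114 mM NADH and 0.1 mM resazurin, final amounts; Doses: single compound dose of 20 µM, 1% DMSO final; Times: 16 min enzyme reaction, ambient temperature; Detection: resorufin fluorescence, excitation 544 nm, emission 590 nm; Measure: increased resorufin signal from activators or reducing compounds.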
Lmaj promast: inhibitors of Leishmania major promastigote growth. 9% of 200,000 active. AID 1063. inhibition, % at 10 µM. Leishmania major promastigotes, resazurin fluorescence viability;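 also: promastigotes grown with compound for 44 hours at 28 °C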
G6PDH counter: L. mesenteroides G6PDH inhibition counter-screen; Purified L. mesenteroides G6PDH, diaphorase/resazurin coupled fluorescence, 45 min; inhibition, % at 5 µM; 0.12% of 200,000 active; AID 1020
PfG6PD inh: PfG6PD (Plasmodium falciparum) enzyme inhibition. PfGluPho enzyme, NADPH resazurin-diaphorase fluorescence. AID 504690. inhibition, % at 20 µM. 0.78% of 350,000 active;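 active = inhibition reaching at least a set limit at 20 µM in the primary screen, cut at about 59% in these data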;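 also: 0% = DMSO wells with substrate and 100% = DMSO wells lacking glucose-6-phosphate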
Diaphorase inh: inhibits diaphorase or chemically oxidizes, flagging diaphorase assay artifacts; 0.69% of 190,000 active; AID 1217; inhibition, % at 20 µM; diaphorase resazurin-to-resorufin fluorescence, NADH, 16 min; bacterial (C. kluyveri) enzyme, not human;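 active = primary screen inhibition at 20 µM above a set limit, cut at about 50% in these data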;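 also: plate controls were DMSO with full reaction for no effect and wells lacking NADH for full effect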
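System: Diaphorase enzyme from Clostridium kluyveri | Amount: Enzyme working solution with 0.14 U/mL diaphorase | Benchmarks: No-NADH positive control and DMSO neutral control | Signal: Fluorescence of resorufin formed from resazurin, Ex 544/Em 590 nm | Schedule: 16-min room-temperature incubation before reading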
Starred values were filed as active, the others as inactive; . = no result given. Only a selection was taken, and hits are over-represented in it overall. Rule as the data show it, unless noted: active = inhibition above about 50%; inactive = the rest.

SMILES	DTT redox prof	Diaph act CS	Lmaj promast	G6PDH counter	PfG6PD inh	Diaphorase inh
O=C(Nc1nc(-c2ccc(S(=O)(=O)N3CCCC3)cc2)cs1)c1cccs1	2	0.8	100*	-3	3	18
COC(=O)c1ccc(C(NC(=O)OCc2ccccc2)/C(F)=C/[C@@H](C)C(=O)NCc2ccc(OC)c(OC)c2)cc1 (stereo partly drawn)	0	0.9	1	11	5	13
Cc1[nH]c2ccccc2c1C(=O)CN1C(=O)NC2(CC(C)CC(C)(C)C2)C1=O (stereo not drawn)	0	0.8	90*	2	3	23
Cc1nc2ccc(S(=O)(=O)N3CCCCC3)cc2s1	.	.	.	.	-19	.
O=C(c1ccc(CNS(=O)(=O)c2ccccc2)cc1)N1CCN(Cc2ccccc2)CC1	0	1	72*	-2	-1	4
COc1cccc(CN(C)c2nc(-c3cccs3)nc3ccccc23)c1	1	0.9	92*	12	3	12
Cc1ccc(-c2nnc(CSc3nnc(COc4ccccc4)n3-c3ccccc3)o2)cc1	2	0.8	41	-1	3	16
CCC(C)(C)c1nnc(NC(=O)CCC2CCCCC2)s1	.	.	.	.	-6	.
O=C(Nc1ccc2oc(-c3ccccc3F)nc2c1)c1ccc2c(c1)OCCO2	-1	0.8	66*	4	21	20
Cc1cc(Cl)c(OCCCCNC(C)(C)C)c(Br)c1	0	0.9	98*	2	.	11
O=C(Nc1nnc(-c2ccc(Cl)cc2)o1)c1ccc(N2C(=O)CCC2=O)cc1	0	0.9	66*	5	-18	13
O=C(CCC(=O)N1CCN(S(=O)(=O)c2ccc(Cl)cc2)CC1)Nc1ccc2ccccc2c1	1	0.7	81*	3	-9	31
CC1(C)Cc2c(C#N)c(NCc3ccco3)nc(-c3ccco3)c2CO1	0	0.8	0	2	13	20
O/N=C/c1ccn(-c2ccc(Br)cc2)c1	0	0.9	92*	0	29	6
Cc1cc(NC(=O)c2cc(-c3ccccc3Cl)nc3ccccc23)no1	.	.	.	.	-5	.
CC(C)N1CCc2c(sc(NC(=O)c3cc(-c4cccs4)nc4ccccc34)c2C(N)=O)C1	1	1	92*	12	33	-1
CCOC(=O)c1ccc(NC(=O)NCc2cccnc2)cc1	.	.	.	.	-4	.
COCC(=O)Nc1ccc2c(c1)OCO2	0	1.1	1	14	0	-15
COc1cc2nc(=S)n3[nH]c(CCn4c(C)nc5ccccc54)nc3c2cc1OC	-2	0.1	-7	-2	56	89*
COc1ccc(/C=C/C(=O)CC(O)(c2ccccc2)C(F)(F)F)cc1 (stereo not drawn)	0	0.8	98*	0	20	16
NC(CCCCCP(=O)(c1ccccc1)c1ccccc1)C(=O)O (stereo not drawn)	.	.	.	.	-1	.
Cc1sc(NC(=O)CSc2nc(O)cc(=O)[nH]2)nc1-c1ccccc1	2	0.6	-7	7	-26	38
COc1cc(OC)c(C(=O)/C=C/c2ccccc2)c(O)c1O	.	.	.	.	4	.
Oc1ccccc1C(=S)N1CCN(C(=S)c2ccccc2O)CC1	.	.	.	.	32	.
COc1ccc(C2=NN3C(=O)c4c(ccc(OC)c4OC)C3C2)cc1 (stereo not drawn)	2	1	60*	-19	3	-3
SMILES	DTT redox prof	Diaph act CS	Lmaj promast	G6PDH counter	PfG6PD inh	Diaphorase inh
O=C(Nc1ccccn1)C1CCN(C(=O)c2ccc(Cl)cc2)CC1	.	.	.	.	-12	.
O=C(NCCc1cn2ccccc2n1)c1cc(COc2c(F)cccc2F)on1	0	.	52*	10	-8	.
COc1cc(CCC(=O)OCC(=O)NCCc2ccc(S(N)(=O)=O)cc2)cc(OC)c1OC	.	.	.	.	-11	.
CN(C)c1cccc2cccc(N(C)C)c12	.	.	.	.	9	.
NC(=NCCc1c[nH]c2ccccc12)NC(=O)c1ccc(Cl)cc1	-1	0.8	60*	21	3	20
CC(=O)NC/C(C)=N\Nc1ccc([N+](=O)[O-])cc1	-1	0.9	63*	3	0	12
CC(=O)Nc1ccc(N2CCCCC2)c(C(=O)Nc2cccc(C)c2)c1	-3	0.8	81*	16	9	19
O=C(Nc1ccccc1)NC1CCN(Cc2ccccc2)CC1	0	0.9	29	11	7	7
Cc1ccc(C(=O)c2oc3nc(C)cc(C)c3c2N)cc1	3	0.9	64*	7	20	8
COc1ccc(C2C(C#N)=C(N)Nc3nc4ccccc4n32)cc1 (stereo not drawn)	1	0.9	65*	13	1	7
CC1CCN(c2ccc(C(=O)NCc3ccco3)cc2[N+](=O)[O-])CC1	0	0.9	50*	0	-1	8
Cc1ccc(/C=C2/Sc3ccccc3N(CC(=O)NCC3CCCO3)C2=O)cc1 (stereo not drawn)	.	.	.	.	3	.
CN1C/C(=C/c2ccsc2)C(=O)/C(=C/c2ccsc2)C1	1	1	100*	-17	12	2
CCN(CC)S(=O)(=O)c1ccc(N2CCOCC2)c(NC(=O)C2CCCC2)c1	-1	1	53*	26	-2	0
CCOC(=O)c1nc(NCc2ccccc2C)c2ccccc2n1	-2	0.9	65*	3	5	12
Cc1ccc(NC(=O)c2ccc(Nc3c([N+](=O)[O-])cc([N+](=O)[O-])cc3[N+](=O)[O-])cc2)cc1	0	0.9	100*	-2	40	10
CN1CCN(CCCNC(=O)c2ccc(/C=C3/Sc4ccccc4N(Cc4cccc(Cl)c4)C3=O)cc2)CC1	1	1.5	100*	-1	-29	-52
CCOc1ccc(NC(=S)N(CCc2c(C)[nH]c3ccc(C)cc23)Cc2ccco2)cc1	1	1	73*	14	15	0
O=[N+]([O-])c1ccc(Cl)c(NC2=NCCCCC2)c1	.	.	.	.	0	.
CN1/C(=C\C=C2/SC(=S)NC2=O)C(C)(C)c2ccccc21	-1	0.8	92*	10	7	24
Oc1ccc(Nc2nc(N3CCCC3)c3ccccc3n2)cc1	-4	1.1	100*	3	-1	-6
Cc1ccc(NC(=O)c2cccc(S(=O)(=O)N3CCc4ccccc4C3)c2)nc1	.	.	.	.	-1	.
Cc1ccc(-n2cccn2)c(CN2CCC(CO)(CCc3ccccc3)CC2)c1	-3	1	4	-1	-6	1
Brc1ccccc1OCCCN1CCOCC1	1	0.8	72*	2	7	22
CC1(C)COC2(OC1)C(=O)Nc1ccccc12	1	1.1	-6	7	-1	-5

Assay outcomes (PubChem BioAssay)
